Screening results: PubChem BioAssay, The Scripps Research Institute Molecular Screening Center
CHRM5 antagonist – CHRM5 antagonism in calcium assay | CHO-hM5 cells, Fluo-8 calcium fluorescence, ACh EC80 | inhibition, % at 3 µM | 360,000 tested, 0.59% active | AID 624040;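 active = inhibition above a per-plate cutoff, the mean of that plate's test compounds plus 3 SD, cut at about 27% in these data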;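 note: 0% = acetylcholine EC80 with DMSO and 100% = DMSO without agonist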
Target sequence (P08912 whole entry, looked up): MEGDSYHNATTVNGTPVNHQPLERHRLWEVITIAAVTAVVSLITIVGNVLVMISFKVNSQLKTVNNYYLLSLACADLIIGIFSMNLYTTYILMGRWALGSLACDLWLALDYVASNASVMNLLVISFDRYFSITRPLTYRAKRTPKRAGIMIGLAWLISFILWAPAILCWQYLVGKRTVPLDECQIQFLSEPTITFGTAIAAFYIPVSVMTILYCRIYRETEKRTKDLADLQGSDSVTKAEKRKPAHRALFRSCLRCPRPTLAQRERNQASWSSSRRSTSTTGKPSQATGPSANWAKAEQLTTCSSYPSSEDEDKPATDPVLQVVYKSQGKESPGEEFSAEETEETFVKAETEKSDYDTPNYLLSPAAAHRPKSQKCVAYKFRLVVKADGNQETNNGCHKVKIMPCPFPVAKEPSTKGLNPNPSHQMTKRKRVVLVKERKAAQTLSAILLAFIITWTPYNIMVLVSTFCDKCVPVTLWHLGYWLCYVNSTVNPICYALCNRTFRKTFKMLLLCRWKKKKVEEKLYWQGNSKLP
CHRM4 agonist – CHRM4 agonism in calcium assay | P08173 | activation, % at 3 µM | CHO-K1 hM4/Gqi5, Fluo-8 calcium fluorescence; vehicle 0%, full acetylcholine response 100% | 360,000 tested, 0.14% active | AID 624127;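 active = activation above the run mean over all test wells plus 3 SD, cut at about 32% in these data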;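 note: peak over basal fluorescence ratio per well then scaled between controls; 0% = DMSO wells and 100% = acetylcholine at EC100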
M4 PAM – positive allosteric modulators of human muscarinic M4 receptor. CHO-K1 hM4/Gqi5, Fluo-8 calcium fluorescence, ACh EC20; 0% = ACh EC20, 100% = maximal ACh. 360,000 tested, 0.4% active. P08173. activation, % at 3 µM;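 active = activation above its plate's cutoff, the mean activation of sample wells plus 3 SD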
M5 PAM – positive allosteric modulators of human muscarinic M5 receptor. P08912. CHO-K1 hM5, Fluo-8 calcium, ACh EC20 PAM; 0% = ACh EC20, 100% = ACh EC100. activation, % at 3 µM. 360,000 tested, 0.3% active. AID 624038;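 active = activation above the run cutoff, the mean activation of all test compounds plus 3 SD, cut at about 18% in these data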
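Assay system: CHO-K1 hM5 cells / Incubation: Fluo-8 loading 80 min at 37 °C plus 30 min room temperature / Technique: Fluo-8 calcium dye fluorescence, kinetic read / Repeats: single replicate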
CHRM4 antagonist – CHRM4 antagonism in calcium assay | 360,000 tested, 0.73% active | AID 624125 | CHO-hM4 cells, ACh EC80, Fluo-8 calcium fluorescence | inhibition, % at 3 µM | P08173;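 active = inhibition above its plate's cutoff, the mean inhibition of sample wells plus 3 SD, cut at about 27% in these data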;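 note: 0% = acetylcholine EC80 with DMSO and 100% = DMSO without agonist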
M5 ag – CHRM5 agonism in calcium assay; P08912; CHO-K1 hM5 cells, Fluo-8 calcium fluorescence; 0% DMSO wells, 100% maximal acetylcholine response; activation, % at 3 µM; 360,000 tested, 0.19% active; AID 624037;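 active = activation above the run's mean over test compounds plus 3 SD, cut at about 23% in these data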;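 note: signal is peak over basal fluorescence ratio across the kinetic read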
Active calls of the source: *. Most compounds without a hit are left out; they make up all but 1.8% or so of the library.

SMILES | CHRM5 antagonist | CHRM4 agonist | M4 PAM | M5 PAM | CHRM4 antagonist | M5 ag
CCOC(=O)c1ccccc1NC(=O)COC(=O)CCC(=O)c1ccccc1 | 7.7 | 5.2 | -1.5 | -1.6 | -8.4 | -3.2
Cc1nn(Cc2ccc(Cl)c(Cl)c2)c(C)c1NC(=O)c1cn(-c2ccccc2)nc1-c1ccccc1 | 4.0 | 1.9 | 12.7 | 24.6* | 10.7 | -2.2
Cc1cccn2c(CNCC3OCCc4ccccc43)c(C(=O)N3CCCCC3)nc12 (stereo not given) | 6.7 | 6.7 | -10.4 | -8.9 | 7.3 | 3.8
Fc1cc(Cl)cc2ccc(-c3ccccc3)nc12 | -3.0 | -0.9 | -0.1 | -3.4 | 0.0 | 0.3
O=c1[nH]c(C2CCN(S(=O)(=O)c3ccccc3)CC2)nc2c1nnn2Cc1cccc(Cl)c1 | 1.5 | 0.5 | -21.8 | -0.2 | 83.3* | -6.9
CCOC(=O)c1cnc2c(C(=O)OC)cccc2c1NCCN1CCOCC1 | -4.4 | 0.4 | 10.2 | 7.0 | -1.4 | -0.3
CN(C(=O)COC(=O)C1c2ccccc2Oc2ccccc21)C1CCS(=O)(=O)C1 (stereo not given) | -5.2 | 1.3 | -14.7 | 2.0 | 94.9* | -12.6
COC(=O)c1ccc(-c2nc(O)c3cnccn23)cc1 | 8.3 | 34.4* | 2.8 | -1.0 | -3.3 | -4.4
Cc1cc(-c2cn3ccccc3n2)c(C)n1-c1ccccc1 | -0.6 | -0.2 | -22.1 | -14.8 | 41.0* | -5.8
COCCNc1nc2cc(-c3ccc(C)cc3)sc2c(=O)n1C | 9.0 | 1.1 | -1.6 | -8.4 | 6.8 | -0.6
Cc1ccc(C(C(=O)NCc2ccc(F)cc2)N(CCCO)C(=O)C2COc3ccccc3O2)o1 (stereo not given) | -5.3 | 8.9 | -14.7 | -10.2 | 41.2* | 6.6
CCCNC(=O)N1c2ccccc2Sc2ccccc21 | 14.9 | 0.9 | -9.4 | -5.1 | -0.4 | -19.9
O=c1[nH]c(C2CCN(S(=O)(=O)c3ccc(S(=O)(=O)NC4CC4)cc3)CC2)nc2c1nnn2Cc1ccccc1 | 6.8 | 1.6 | -21.4 | 3.2 | 62.9* | -4.1
CC(C1=C(CCN(C)C)Cc2ccccc21)c1ccccn1 (stereo not given) | 6.7 | 0.4 | -10.0 | -37.2 | 64.1* | -12.7
N#CC(C#N)=Cc1cnc(N2CCN(c3ccccc3)CC2)s1 | -0.9 | 1.3 | -4.4 | -0.2 | -6.1 | -3.3
Cc1ccccc1NS(=O)(=O)c1ccc(NC(=O)c2ccco2)cc1 | -14.4 | 4.5 | -3.0 | 28.1* | -8.8 | -1.9
CC(C)CCNc1nc(N)c([N+](=O)[O-])c(NCCO)n1 | -13.8 | 0.8 | 19.2 | 19.2* | -12.4 | 19.3
O=C1N/C(=C/c2ccc(N3CCCC3)cc2)C(=O)N1c1ccccc1 | -4.6 | 1.5 | -7.1 | -3.6 | -6.1 | -1.8
COc1ccc(S(=O)(=O)NCC(=O)N(CC(=O)NCc2ccco2)C2CCCC2)cc1 | 10.4 | 0.9 | -8.8 | 2.4 | 4.4 | -2.1
O=c1cc(O)cc2n1CCC2 | 7.0 | -0.3 | 4.8 | -4.1 | 1.4 | 1.7
O=C(Cn1nnc(-c2ccccc2NC(=O)c2cccs2)n1)Nc1ccccc1 | -0.2 | 1.6 | 4.5 | 20.9* | -11.4 | -1.1
CCNC(=S)N/N=C/c1cc(C)ccc1C | 1.4 | -2.9 | 6.3 | -6.8 | -6.2 | -5.2
OC[C@@H]1CN(Cc2ccco2)C[C@H](n2cnc3c(N4CCN(c5ccccc5)CC4)ncnc32)O1 | 13.2 | 18.1 | -9.6 | -10.2 | -8.9 | 4.7
COc1cccc(NC(=O)CSc2nc3scc(C)c3c(=O)[nH]2)c1 | 10.7 | 4.9 | -3.7 | -2.2 | -2.8 | 3.3
CC1(c2ccc(OC(F)F)cc2)NC(=O)N(CC(=O)Nc2ccc3c(c2)OCO3)C1=O (stereo not given) | 17.5 | 32.1* | 3.1 | 0.7 | 8.0 | 40.9*
SMILES | CHRM5 antagonist | CHRM4 agonist | M4 PAM | M5 PAM | CHRM4 antagonist | M5 ag
Cn1c(=O)c(C(=O)NCC2CCCO2)c(O)c2ccccc21 (stereo not given) | 9.4 | 2.0 | 17.6 | 17.8 | 32.6* | 2.2
O=C1C(c2c(O)[nH]c3ccccc23)=Nc2ccccc21 | -3.1 | 2.7 | -0.5 | -0.3 | -12.6 | 0.7
Cc1cccc(OCC(=O)NCCCNC(=O)c2ccc(C)nc2)c1 | 1.2 | 0.9 | 3.8 | 2.6 | 2.4 | 1.1
CNC(=S)NN=C(C)CCCC(C)=NNC(=S)NC | 3.0 | 2.1 | 1.0 | -4.2 | -12.8 | 1.7
CN(C)S(=O)(=O)c1ccc(C(=O)Nc2ccc(CCC(=O)N3CCCC3)cc2)cc1 | 3.3 | 1.0 | 9.7 | -4.7 | 1.4 | -0.6
C[C@@H]1CN([C@H](C)CO)C(=O)CCCn2cc(nn2)CO[C@H]1CN(C)C(=O)Nc1ccc(C(C)(C)C)cc1 | -6.6 | 2.0 | 9.8 | 10.9 | -1.7 | 0.2
Cc1cc(C)c(C#N)c(Sc2nc(C)c([N+](=O)[O-])c(C)c2C#N)n1 | 8.4 | 1.8 | 41.5* | -4.2 | 34.0* | -6.8
CC(C)N(c1ccccc1)c1ccc(NC(=O)[C@@H]2O[C@H](CO)[C@@H](O)[C@H]2O)cc1 | 3.4 | 0.2 | 6.1 | -0.6 | -0.1 | -0.1
CCOc1ccc(CCNC(=O)CCc2nnc3ccc(N4CCCCC4)nn23)cc1OCC | 6.3 | -0.2 | -10.2 | -9.1 | 31.6* | -4.5
NS(=O)(=O)c1ccc(CNC(=O)c2cc(-c3cccs3)nc3ccccc23)cc1 | 16.2 | 16.1 | -20.4 | -16.4 | 30.0* | -1.0
O=C1C(=O)N(CCN2CCOCC2)C(c2ccncc2)/C1=C(/O)c1ccc2c(c1)OCO2 (stereo not given) | -3.6 | 0.6 | 4.2 | 0.1 | 6.4 | 0.9
NS(=O)(=O)c1cccc(NC(=O)c2cccs2)c1 | -4.1 | 0.2 | 2.0 | 4.7 | -8.9 | -2.5
S=C1NC[C@H](Cc2ccccc2)N1CCCCC1CCCCC1 | 10.6 | 0.9 | 1.2 | 0.8 | 4.4 | -1.8
O=c1c(/C=N\NS(=O)(=O)c2ccccc2)coc2ccc(Cl)cc12 | 35.1* | 11.3 | -6.8 | -10.9 | 0.0 | -4.5
NC(=O)CC[C@@H]1NC(=O)[C@H](CO)NC(=O)c2cc([N+](=O)[O-])cc(I)c2OCC[C@@H](C(N)=O)NC1=O | -3.5 | 0.9 | 5.3 | 1.8 | 7.1 | 5.0
COc1ccccc1CNC(=O)CN1C(=O)c2ccc([N+](=O)[O-])cc2C1=O | 29.6* | 3.9 | -8.7 | -11.5 | 11.5 | -2.5
CCC(=O)c1ccc2c(c1)N(CCCN(C)C)c1ccccc1S2 | 74.4* | 4.9 | -16.9 | -19.0 | 38.9* | -1.3
CCCCNC(=O)CN(C1CCCCC1)S(C)(=O)=O | -4.7 | 0.3 | 0.1 | 5.6 | 12.0 | 0.6
